In brackets after ≈: the same amount, converted by molar mass.

The assay concerns Mycobacterium tuberculosis. Nature of the assay: Antimicrobial activity against multidrug-resistant Mycobacterium tuberculosis C110/09 after 4 weeks. Type of assay: functional. The following applies: C110/09, 672 h. The method in brief:
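L-J proportion method against an MDR clinical isolate resistant to rifampicin, pyrazinamide and isoniazid. Drug in 64, 128 and 256 µg mL-1 dilutions in LJ medium slants, set overnight. Inoculated with 4 mg mL-1 suspension by 3 mm loop, 37 °C, 4 weeks. MIC is the lowest concentration fully inhibiting growth, by CFU versus controls (medium, inoculated, DMSO). Three independent determinations.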
Broadly, the MIC is the lowest concentration found to suppress growth. Low values mean greater potency, high ones weaker potency. `CCc1ccc(C2C(C(=O)Nc3ccccc3)=C(C)NC(C)=C2C(=O)Nc2ccccc2)cc1` came in with a minimum inhibitory concentration (MIC) of over 256 µg/mL.
The value for `CC1=C(C(=O)Nc2ccc(C)cc2)C(c2ccccn2)C(C(=O)Nc2ccc(C)cc2)=C(C)N1` was over 256 µg/mL.
Consider `CC1=C(C(=O)Nc2ccc(C)cc2)C(c2ccc[nH]2)C(C(=O)Nc2ccc(C)cc2)=C(C)N1`, for which the MIC amounted to 128 µg/mL (≈ 291 µM).
For `CC1=C(C(=O)Nc2ccccc2C)C(c2ccccn2)C(C(=O)Nc2ccccc2C)=C(C)N1`, the MIC stood at 256 µg/mL (≈ 566 µM).
The value for `NC(=O)c1cnccn1` [PYRAZINAMIDE] was 128 µg/mL (≈ 1040 µM).

For the origin of these results see ChEMBL document CHEMBL1770122, “Synthesis, antibacterial and antimycobacterial activities of some new 4-aryl/heteroaryl-2,6-dimethyl-3,5-bis-N-(aryl)-carbamoyl-1,4-dihydropyridines” (2011).
